How the values were obtained:
HCT-116 [1] = experiment: Cytotoxicity against p53 deficient human HCT116 cells assessed as cell growth inhibition after 72 hrs by MTS assay; type: functional, cell-based; conditions: HCT-116, 72 h
Method in brief: (§1)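 Cells were exposed to compound for 3 days, then stained with MTS as a quantitative metabolic read-out. IC50 is the concentration that inhibits cell growth by 50%.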

HeLa S3 = experiment: Cytotoxicity against human HeLaS3 cells assessed as reduction in cell viability after 72 hrs by XTT assay; type: functional, cell-based; conditions: HeLa S3, 72 h
Method in brief: (§2)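 Cells were incubated with compound for 3 days. Viability was then measured with the XTT tetrazolium assay.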

HepG2 = experiment: Cytotoxicity against human HepG2 cells assessed as reduction in cell viability after 72 hrs by XTT assay; type: functional, cell-based; conditions: HepG2, 72 h; method in brief: as §2
BJ = experiment: Cytotoxicity against human BJ cells assessed as cell growth inhibition after 72 hrs by MTS assay; type: cell-based; method in brief: as §1
[2] = Cytotoxicity against mrp-1/mdr-1 overexpressing human CEM-DNR-bulk cells assessed as cell growth inhibition after 72 hrs by MTS assay; type: functional, cell-based
Method in brief: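 Cells were exposed to compound for 3 days, then stained with MTS as a quantitative metabolic read-out.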

MRC5 = experiment: Cytotoxicity against human MRC5 cells assessed as cell growth inhibition after 72 hrs by MTS assay; type: cell-based; conditions: MRC5, 72 h; method in brief: as §1
A549 = experiment: Cytotoxicity against human A549 cells assessed as cell growth inhibition after 72 hrs by MTS assay; type: functional, cell-based; conditions: A549, 72 h; method in brief: as §1
U2OS = experiment: Cytotoxicity against human U2OS cells assessed as cell growth inhibition after 72 hrs by MTS assay; type: functional, cell-based
CCRF-CEM [3] = experiment: Cytotoxicity against human CCRF-CEM cells assessed as cell growth inhibition after 72 hrs by MTS assay
[4] = Cytotoxicity against human K562-TAX cells assessed as cell growth inhibition after 72 hrs by MTS assay; type: functional, cell-based; method in brief: as §1
HL-60 = experiment: Cytotoxicity against human HL60 cells assessed as reduction in cell viability after 72 hrs by XTT assay; type: functional, cell-based; conditions: HL-60, 72 h; method in brief: as §2
K562 = experiment: Cytotoxicity against human K562 cells assessed as cell growth inhibition after 72 hrs by MTS assay; type: functional, cell-based; conditions: K562, 72 h; method in brief: as §1
HCT-116 [5] = experiment: Cytotoxicity against human HCT116 cells assessed as cell growth inhibition after 72 hrs by MTS assay; type: functional, cell-based; conditions: HCT-116, 72 h; method in brief: as §1
Hepatitis C virus [6] = experiment: Anti-HCV activity against Hepatitis C virus genotype 2a infected in human Huh7 replicon cells after 96 hrs by luciferase reporter gene assay; type: functional, cell-based, Hepacivirus hominis; conditions: Huh-7, 96 h
Hepatitis C virus [7] = experiment: Anti-HCV activity against Hepatitis C virus genotype 1b infected in human Huh7 replicon cells after 96 hrs by luciferase reporter gene assay; type: functional, cell-based, Hepacivirus hominis; conditions: Huh-7, 96 h
[8] = Cytotoxicity against human HuH7 cells; type: cell-based, Huh-7
CCRF-CEM [9] = experiment: Inhibition of DNA synthesis in human CCRF-CEM cells assessed as decrease in BrdU incorporation by measuring synthesized DNA levels at 5 times IC50 after 24 hrs by propidium iodide staining-based flow cytometric analysis (reference value: 52.66%); type: functional
CCRF-CEM [10] = experiment: Cell cycle arrest in human CCRF-CEM cells assessed as accumulation at G2/M phase at 5 times IC50 after 24 hrs by propidium iodide staining-based flow cytometric analysis (reference value: 14.70%); type: functional
CCRF-CEM [11] = experiment: Cell cycle arrest in human CCRF-CEM cells assessed as accumulation at S phase at IC50 after 24 hrs by propidium iodide staining-based flow cytometric analysis (reference value: 44.20%); type: functional
CCRF-CEM [12] = experiment: Inhibition of DNA synthesis in human CCRF-CEM cells assessed as decrease in BrdU incorporation by measuring synthesized DNA levels at IC50 after 24 hrs by propidium iodide staining-based flow cytometric analysis (reference value: 52.66%); type: functional
CCRF-CEM [13] = experiment: Cell cycle arrest in human CCRF-CEM cells assessed as accumulation at G2/M phase at IC50 after 24 hrs by propidium iodide staining-based flow cytometric analysis (reference value: 14.70%); type: functional
CCRF-CEM [14] = experiment: Induction of apoptosis in human CCRF-CEM cells assessed as accumulation at subG1 phase at IC50 after 24 hrs by propidium iodide staining-based flow cytometric analysis (reference value: 2.32%); type: functional
CCRF-CEM [15] = experiment: Cell cycle arrest in human CCRF-CEM cells assessed as accumulation at S phase at 5 times IC50 after 24 hrs by propidium iodide staining-based flow cytometric analysis (reference value: 44.20%); type: functional
CCRF-CEM [16] = experiment: Inhibition of RNA synthesis in human CCRF-CEM cells assessed as decrease in BrU incorporation by measuring synthesized RNA levels at 5 times IC50 after 24 hrs by propidium iodide staining-based flow cytometric method (reference value: 53.09%); type: functional
CCRF-CEM [17] = experiment: Cell cycle arrest in human CCRF-CEM cells assessed as accumulation at G0/G1 phase at IC50 after 24 hrs by propidium iodide staining-based flow cytometric analysis (reference value: 41.11%); type: functional
CCRF-CEM [18] = experiment: Inhibition of mitosis in human CCRF-CEM cells assessed as pH3Ser10 positive cells at 5 times IC50 after 24 hrs by flow cytometric analysis (reference value: 1.74%); type: functional
CCRF-CEM [19] = experiment: Inhibition of RNA synthesis in human CCRF-CEM cells assessed as decrease in BrU incorporation by measuring synthesized RNA levels at IC50 after 24 hrs by propidium iodide staining-based flow cytometric method (reference value: 53.09%); type: functional
CCRF-CEM [20] = experiment: Inhibition of mitosis in human CCRF-CEM cells assessed as pH3Ser10 positive cells at IC50 after 24 hrs by flow cytometric analysis (reference value: 1.74%); type: functional
CCRF-CEM [21] = experiment: Cell cycle arrest in human CCRF-CEM cells assessed as accumulation at G0/G1 phase at 5 times IC50 after 24 hrs by propidium iodide staining-based flow cytometric analysis (reference value: 41.11%); type: functional
CCRF-CEM [22] = experiment: Induction of apoptosis in human CCRF-CEM cells assessed as accumulation at subG1 phase at 5 times IC50 after 24 hrs by propidium iodide staining-based flow cytometric analysis (reference value: 2.32%); type: functional
CCRF-CEM [23] = experiment: Inhibition of mitosis in human CCRF-CEM cells assessed as pH3Ser10 positive cells after 24 hrs by flow cytometric analysis; type: functional, cell-based

| SMILES | IC50 (HCT-116 [1]) [µM] | IC50 (HeLa S3) [µM] | IC50 (HepG2) [µM] | IC50 (BJ) [µM] | IC50 [2] [µM] | IC50 (MRC5) [µM] | IC50 (A549) [µM] | IC50 (U2OS) [µM] | IC50 (CCRF-CEM [3]) [µM] | IC50 [4] [µM] | IC50 (HL-60) [nM] | IC50 (K562) [µM] | IC50 (HCT-116 [5]) [µM] | EC50 (Hepatitis C virus [6]) [µM] | EC50 (Hepatitis C virus [7]) [nM] | CC50 [8] [µM] | further results |
| --- | --- | --- | --- | --- | --- | --- | --- | --- | --- | --- | --- | --- | --- | --- | --- | --- | --- |
| CN(C)c1ncnc2c1c1ccsc1n2[C@@H]1O[C@H](CO)[C@@H](O)[C@H]1O | > 50 | > 50 | > 50 | > 50 | > 50 | > 50 | > 50 | > 50 | > 50 | > 50 | > 50000 | > 50 | > 50 | – | – | – | – |
| Nc1ncnc2c1c1sccc1n2[C@@H]1O[C@H](CO)[C@@H](O)[C@H]1O | 4.37 | 1.54 | 0.56 | 16.8 | 15.2 | 30.3 | 11.9 | 2.5 | 6.22 | 4.28 | 310 | 6.16 | 5.39 | 13.5 | 5020 | 16.4 to 17.2 | – |
| COc1ncnc2c1c1sccc1n2[C@@H]1O[C@H](CO)[C@@H](O)[C@H]1O | 0.13 | 0.9 | 0.15 | 0.4 | 61.8 | 25.2 | 0.22 | 0.46 | 0.13 | 4.05 | 110 | 0.2 | 0.13 | 15 | 950 | 13.9 to 29.2 | BrdU+ cells (%) (CCRF-CEM [9]): 63.58%; Activity (CCRF-CEM [10]): 5.86%; Activity (CCRF-CEM [11]): 50.91%; BrdU+ cells (%) (CCRF-CEM [12]): 56%; Activity (CCRF-CEM [13]): 14.73%; Activity (CCRF-CEM [14]): 11.17%; Activity (CCRF-CEM [15]): 75.47%; BrU+ cells (%) (CCRF-CEM [16]): 26.27%; Activity (CCRF-CEM [17]): 34.35%; pH3Ser10+ cells (%) (CCRF-CEM [18]): 0.41%; BrU+ cells (%) (CCRF-CEM [19]): 34.93%; pH3Ser10+ cells (%) (CCRF-CEM [20]): 1.07%; Activity (CCRF-CEM [21]): 18.67%; Activity (CCRF-CEM [22]): 17.46%; Activity (CCRF-CEM [23]): Dose-dependent effect |
| OC[C@H]1O[C@@H](n2c3ccsc3c3c(-c4ccco4)ncnc32)[C@H](O)[C@@H]1O | > 50 | > 50 | > 50 | > 50 | > 50 | > 50 | > 50 | > 50 | > 50 | > 50 | > 50000 | > 50 | > 50 | – | – | – | – |
| OC[C@H]1O[C@@H](n2c3ncnc(-c4cc5ccccc5o4)c3c3ccsc32)[C@H](O)[C@@H]1O | > 50 | > 50 | > 50 | 36.8 | 20.6 | 37.5 | > 50 | 33.1 | 15.9 | 14.9 | > 50000 | 29.7 | 47.1 | 14.1 | 2050 | > 44.4 | – |
| COc1ncnc2c1c1ccsc1n2[C@@H]1O[C@H](CO)[C@@H](O)[C@H]1O | 0.64 | 0.23 | 1.33 | 7.49 | > 50 | > 50 | 1.23 | 0.93 | 0.22 | 11.1 | 570 | 1.06 | 0.61 | 0.4 | 230 | > 44.4 | BrdU+ cells (%) (CCRF-CEM [9]): 55.12%; Activity (CCRF-CEM [10]): 12.27%; Activity (CCRF-CEM [11]): 45.01%; BrdU+ cells (%) (CCRF-CEM [12]): 62.59%; Activity (CCRF-CEM [13]): 19.25%; Activity (CCRF-CEM [14]): 2.55%; Activity (CCRF-CEM [15]): 63.97%; BrU+ cells (%) (CCRF-CEM [16]): 8.31%; Activity (CCRF-CEM [17]): 35.73%; pH3Ser10+ cells (%) (CCRF-CEM [18]): 0.38%; BrU+ cells (%) (CCRF-CEM [19]): 28.75%; pH3Ser10+ cells (%) (CCRF-CEM [20]): 1.17%; Activity (CCRF-CEM [21]): 23.76%; Activity (CCRF-CEM [22]): 11.22%; Activity (CCRF-CEM [23]): Dose-dependent effect |
| CC(C)C(=O)OC[C@H]1O[C@@H](n2ccc(N)nc2=O)[C@](C)(F)[C@@H]1OC(=O)C(C)C [MERICITABINE] | – | – | – | – | – | – | – | – | – | – | – | – | – | – | – | > 44.4 | – |
| OC[C@H]1O[C@@H](n2c3ncnc(-c4ccco4)c3c3ccsc32)[C@H](O)[C@@H]1O | > 50 | > 50 | > 50 | > 50 | > 50 | > 50 | > 50 | > 50 | > 50 | > 50 | > 50000 | > 50 | > 50 | – | – | – | – |
| OC[C@H]1O[C@@H](n2c3ccsc3c3c(-c4cc5ccccc5o4)ncnc32)[C@H](O)[C@@H]1O | 12.3 | 24.3 | 4.28 | 23 | 14.4 | 32.6 | 21.2 | 18.5 | 6.86 | 17.9 | 2380 | 15.4 | 16.2 | 13.9 | 2100 | 19.6 to 26.6 | – |
| Nc1ncnc2c1c1ccsc1n2[C@@H]1O[C@H](CO)[C@@H](O)[C@H]1O | 10.9 | > 50 | 1.46 | 1.09 | 41.2 | > 50 | 30.1 | 0.51 | 0.3 | 0.82 | 950 | 36.3 | 46.7 | > 44.4 | 17500 | > 44.4 | – |
| OC[C@H]1O[C@@H](n2c3ncnc(-c4ccoc4)c3c3ccsc32)[C@H](O)[C@@H]1O | > 50 | > 50 | > 50 | > 50 | > 50 | > 50 | > 50 | > 50 | > 50 | > 50 | > 50000 | > 50 | > 50 | – | – | – | – |
| CN(C)c1ncnc2c1c1sccc1n2[C@@H]1O[C@H](CO)[C@@H](O)[C@H]1O | > 50 | > 50 | > 50 | > 50 | > 50 | > 50 | > 50 | > 50 | 47.6 | > 50 | > 50000 | > 50 | > 50 | – | – | – | – |
| Nc1ccn([C@@H]2O[C@H](CO)[C@@H](O)C2(F)F)c(=O)n1 [GEMCITABINE] | – | – | – | > 50 | – | > 50 | – | – | – | – | – | – | – | – | – | – | – |
| OC[C@H]1O[C@@H](n2c3ccsc3c3c(-c4ccoc4)ncnc32)[C@H](O)[C@@H]1O | > 50 | > 50 | > 50 | 32 | > 50 | > 50 | > 50 | > 50 | 3.61 | > 50 | > 50000 | > 50 | > 50 | – | – | – | – |

— ChEMBL document CHEMBL4007430, “Synthesis and Cytostatic and Antiviral Profiling of Thieno-Fused 7-Deazapurine Ribonucleosides” (J Med Chem, 2017)
